# Data taken from ChEMBL document CHEMBL1134485, “Diguanidino and "reversed" diamidino 2,5-diarylfurans as antimicrobial agents” (2001).
# What was measured:
# [1] = test system: Mycobacterium tuberculosis; assay: In vitro minimum inhibitory concentration required to inhibit Mycobacterium tuberculosis; format: functional
# Outline: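 M. tuberculosis H37Rv grown in BACTEC 12B medium; fluorometric broth microdilution (Microplate Alamar Blue Assay). […] MIC = lowest concentration reducing relative fluorescence units by ≥90% relative to control culture. Testing done by TAACF.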
# Aspergillus fumigatus = assay: Antimicrobial activity against Aspergillus fumigatus (MIC); format: functional
# Candida albicans [2] = assay: In vitro minimum fungicidal concentration against Candida albicans.; format: functional
# Outline: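 Yeast MFC: after broth macrodilution (RPMI 1640/MOPS pH 7.0, 0.5 × 10³ to 2.5 × 10³ CFU/mL, 35 °C, 48 h or 72 h for C. neoformans, drug 100 to 0.09 µg/mL), 100 µL from tubes with complete inhibition plated on Sabouraud agar; lowest concentration yielding three or fewer colonies recorded.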
# Candida albicans [3] = assay: In vitro minimum inhibitory concentration against Candida albicans.; format: functional
# Nucleic Acid [4] = assay: DNA binding affinity to poly dA.dT; format: nucleic-acid assay
# Nucleic Acid [5] = test system: Nucleic Acid
Compound,MIC [1],MIC (Aspergillus fumigatus),MFC (Candida albicans [2]),MIC (Candida albicans [3]),ΔTm (Nucleic Acid [4]),ΔTm (Nucleic Acid [5])
CO[C@H]1/C=C/O[C@@]2(C)Oc3c(C)c(O)c4c(O)c(c(/C=N/N5CCN(C)CC5)c(O)c4c3C2=O)NC(=O)/C(C)=C\C=C\[C@H](C)[C@H](O)[C@@H](C)[C@@H](O)[C@@H](C)[C@H](OC(C)=O)[C@@H]1C [RIFAMPIN],0.062 µg/mL,–,–,–,–,–
Cc1cc(NC(=N)c2ccc3ccccc3n2)ccc1-c1ccc(-c2ccc(NC(=N)c3ccc4ccccc4n3)cc2C)o1,–,100 µg/mL,100 µg/mL,100 µg/mL,7.5,1.1
